According to ChEMBL document CHEMBL3352316, “Optimization of physicochemical properties and safety profile of novel bacterial topoisomerase type II inhibitors (NBTIs) with activity against Pseudomonas aeruginosa” (Bioorg Med Chem, 2014):
Values after ≈ are worked out from the molar mass of the structure shown.

Key:
[1] = Aqueous solubility of the compound; assay type: physicochemical; conditions: buffer
Staphylococcus aureus = test: Antimicrobial activity against methicillin-susceptible Staphylococcus aureus after 18 to 20 hrs by broth microdilution; assay type: functional
In short: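 Broth microdilution followed CLSI guidelines in Mueller Hinton broth. Inocula were grown 18–20 h at 35 °C on blood agar. Compound in DMSO was tested in doubling dilutions from 64 to 0.06 µg/mL, at 2% DMSO final. Plates were incubated 18–20 h and read at OD 620 nm. MIC was taken as the concentration giving >90% growth inhibition.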

[2] = Partition co-efficient, log D of the compound at pH 7.4 by shake flask method; assay type: physicochemical; conditions: buffer
In short: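 Shake-flask method with 10 mM phosphate buffer pH 7.4 against n-octanol, shaken 1 h at 1200 rpm to equilibrium. Analysis was by LC/UV with MS confirmation.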

[3] = Clearance in rat at 10 mg/kg, iv; assay type: ADME, organism-based; set-up: dose 10 mg/kg, route intravenous; conditions: in vivo
In short: (§1)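 Male rats (Wistar Han) and Beagle dogs received 10 mg/kg as a 15 min iv infusion. Serial 200 µL whole-blood samples were taken from 0 to 24 h. Plasma levels were measured by LC–MS/MS against a standard curve after methanol protein precipitation. Parameters were estimated non-compartmentally.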

[4] = AUC in rat at 10 mg/kg, iv; assay type: ADME, organism-based; set-up: dose 10 mg/kg, route intravenous; conditions: plasma; in short: as §1
Pseudomonas aeruginosa [5] = test: Antimicrobial activity against Pseudomonas aeruginosa PAO1 in neutropenic mouse thigh infection model assessed as log reduction in CFU at 100 mg/kg/day, ip bid q12 regime starting 2 hrs after infection measured 24 hrs post start of treatment relative to control; assay type: functional; conditions: route intraperitoneal
In short: (§2)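 CD-1 mice made neutropenic with intraperitoneal cyclophosphamide 4 days (150 mg/kg) and 1 day (100 mg/kg) before thigh infection with P. aeruginosa PAO1, target inoculum 5 × 10⁵ CFU. Groups of five dosed ip in 5% dextrose with lactic acid pH 5.0. Vehicle-only group included. Thighs removed 24 h after treatment start, weighed, homogenized and plated on tryptic soy agar, 37 °C overnight. Log CFU/g reduction is relative to starting inoculum.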

Pseudomonas aeruginosa [6] = test: Antimicrobial activity against Pseudomonas aeruginosa PAO1 in neutropenic mouse thigh infection model assessed as log reduction in CFU at 150 mg/kg/day, ip bid q12 regime starting 2 hrs after infection measured 24 hrs post start of treatment relative to control; assay type: functional; conditions: route intraperitoneal; in short: as §2
[7] = AUC(infinity) in neutropenic mouse at 150 mg/kg/day, ip bid of total 12 doses; assay type: ADME, organism-based; set-up: dose 150 mg/kg/day, time infinity, route intraperitoneal; conditions: plasma
In short: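 CD-1 mice were made neutropenic with ip cyclophosphamide, 150 mg/kg at day −4 and 100 mg/kg at day −1, then infected in the thigh with P. aeruginosa PAO1. Dosing was ip, bid q12 from 2 h post-infection, in 5% dextrose with lactic acid pH 5.0. Groups of three mice were killed at timed intervals and cardiac-puncture plasma was analysed by LC–MS/MS.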

[8] = target: Sodium-dependent serotonin transporter (Homo sapiens) (UniProt P31645); test: Inhibition of SERT (unknown origin) at 30 uM
[9] = target: T1, Potassium/sodium hyperpolarization-activated cyclic nucleotide-gated channel 4 (Homo sapiens, UniProt Q9Y3Q4); test: Inhibition of potassium channel HCN4 (unknown origin)
T1 sequence (Q9Y3Q4 whole entry): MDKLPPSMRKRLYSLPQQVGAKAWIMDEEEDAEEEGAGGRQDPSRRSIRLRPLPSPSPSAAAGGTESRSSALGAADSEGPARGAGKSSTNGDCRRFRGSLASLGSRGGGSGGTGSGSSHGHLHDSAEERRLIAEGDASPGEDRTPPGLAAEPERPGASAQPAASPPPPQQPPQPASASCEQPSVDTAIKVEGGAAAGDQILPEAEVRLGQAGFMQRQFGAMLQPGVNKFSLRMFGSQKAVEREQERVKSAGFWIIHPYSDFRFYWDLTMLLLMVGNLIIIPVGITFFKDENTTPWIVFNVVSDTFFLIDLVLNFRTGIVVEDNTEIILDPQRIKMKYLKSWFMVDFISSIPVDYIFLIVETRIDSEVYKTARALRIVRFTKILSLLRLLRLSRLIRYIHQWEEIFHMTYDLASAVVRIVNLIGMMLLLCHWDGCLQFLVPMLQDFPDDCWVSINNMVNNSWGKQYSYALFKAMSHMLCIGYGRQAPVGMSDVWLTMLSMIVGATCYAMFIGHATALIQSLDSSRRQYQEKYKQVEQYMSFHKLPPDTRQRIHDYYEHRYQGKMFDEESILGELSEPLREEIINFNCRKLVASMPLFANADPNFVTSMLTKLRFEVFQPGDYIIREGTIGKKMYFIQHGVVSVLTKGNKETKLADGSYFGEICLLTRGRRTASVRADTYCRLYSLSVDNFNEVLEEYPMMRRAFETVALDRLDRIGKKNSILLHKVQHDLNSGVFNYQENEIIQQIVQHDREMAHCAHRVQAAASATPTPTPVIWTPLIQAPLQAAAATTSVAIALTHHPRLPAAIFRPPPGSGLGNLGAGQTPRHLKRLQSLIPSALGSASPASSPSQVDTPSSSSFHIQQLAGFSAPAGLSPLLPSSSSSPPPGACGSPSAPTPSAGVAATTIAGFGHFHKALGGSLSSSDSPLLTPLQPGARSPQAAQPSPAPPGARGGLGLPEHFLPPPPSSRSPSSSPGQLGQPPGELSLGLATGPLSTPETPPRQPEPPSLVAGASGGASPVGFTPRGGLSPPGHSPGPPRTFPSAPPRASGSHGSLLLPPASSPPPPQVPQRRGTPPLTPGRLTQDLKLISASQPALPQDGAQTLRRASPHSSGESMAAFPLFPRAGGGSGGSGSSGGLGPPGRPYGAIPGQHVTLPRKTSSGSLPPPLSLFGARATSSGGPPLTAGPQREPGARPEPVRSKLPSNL
In short: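 Automated IonWorks patch clamp was run on CHO or HEK cells expressing each channel. A channel-specific voltage pulse was applied before compound and again about 3 min after addition.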

Cavia porcellus = test: Cardiotoxicity in anesthetized guinea pig assessed as change in monophasic action potential duration at 90% repolarization at free drug 86 uM, iv as 17-min infusion; assay type: toxicity, organism-based; conditions: in vivo
In short: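 Male guinea pigs were anaesthetized with Nembutal, ventilated, vagotomized and given propranolol 0.5 mg/kg iv. MAPD90 was recorded during pacing. Compound in 5% dextrose was infused iv over two 17-min periods: 17 mg/kg at 0.1 mL/kg min, then 51 mg/kg at 0.2 mL/kg min. Blood was sampled at each level, and % change was taken from each animal's time-zero baseline.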

Canis familiaris = test: Cardiotoxicity in telemetered dog assessed as prolongation of QTc interval at 56 uM, iv as 1 hr infusion; assay type: toxicity, organism-based, Canis lupus familiaris; conditions: in vivo, 4 h, in the assay text read “4 hr infusion” for “1 hr infusion”
In short: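 Dogs were dosed by iv infusion in vehicle adjusted to pH 4. ECG intervals were measured and QTcR was corrected for heart rate by individual-animal correction. % change in QTcR was taken against the matched time point of the same animal on vehicle. Infusion was 1 h at 5 mL/kg/h (5% dextrose) or 4 h at 2 mL/kg/h (5% mannitol/0.1 M tartaric acid), with readings at infusion end.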

[10] = Ratio of fAUC to MIC in Pseudomonas aeruginosa PAO1 in neutropenic mouse thigh infection model at 150 mg/kg/day, ip bid q12h starting 2 h post infection; conditions: route intraperitoneal

Sequence of Sodium-dependent serotonin transporter (Homo sapiens) (P31645 whole entry, looked up): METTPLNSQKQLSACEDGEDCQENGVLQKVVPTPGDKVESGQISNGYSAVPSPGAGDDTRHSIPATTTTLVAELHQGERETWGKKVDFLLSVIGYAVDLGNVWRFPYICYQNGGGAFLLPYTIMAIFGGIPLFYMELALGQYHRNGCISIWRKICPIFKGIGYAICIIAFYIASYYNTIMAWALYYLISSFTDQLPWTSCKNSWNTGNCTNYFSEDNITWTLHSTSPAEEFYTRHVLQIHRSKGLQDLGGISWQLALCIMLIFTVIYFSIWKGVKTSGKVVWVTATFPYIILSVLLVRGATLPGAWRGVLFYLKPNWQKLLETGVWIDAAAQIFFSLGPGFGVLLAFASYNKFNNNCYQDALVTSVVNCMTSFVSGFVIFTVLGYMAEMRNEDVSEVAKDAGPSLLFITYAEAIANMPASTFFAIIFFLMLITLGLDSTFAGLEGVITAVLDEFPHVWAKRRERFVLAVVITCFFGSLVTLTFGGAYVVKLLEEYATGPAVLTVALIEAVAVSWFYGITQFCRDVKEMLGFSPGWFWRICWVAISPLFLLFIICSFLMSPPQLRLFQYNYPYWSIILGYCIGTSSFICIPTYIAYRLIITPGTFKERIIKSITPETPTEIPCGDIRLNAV

SMILES	solubility [1]	MIC90 (Staphylococcus aureus)	logD [2]	clearance [3]	AUC [4]	FC (Pseudomonas aeruginosa [5])	FC (Pseudomonas aeruginosa [6])	AUC(0-inf) [7]	inhibition [8]	IC50 [9]	Activity (Cavia porcellus)	Activity (Canis familiaris)	fAUC/MIC [10]
N[C@@H](Cn1c(=O)cnc2ccc(F)cc21)[C@H]1CC[C@H](NCc2ncc3c(n2)NC(=O)CO3)CC1	> 333 µM	1 µg/mL (≈ 2.14 µM)	-0.32	46 mL/min/kg	3300 ng·h/mL	0.2	1.3	20100 ng·h/mL	32%	> 100 µM	Toxic	9%	16
COc1ccc2ncc(=O)n(CCN3CCC(NCc4ccc5c(n4)NC(=O)CO5)CC3)c2c1	> 333 µM	0.03 µg/mL (≈ 0.0646 µM)		252 mL/min/kg	190 ng·h/mL				77%	> 100 µM			
